In PMC3483449 (FEBS letters, 2012):

B1: HCVCP-long peptide (aa. 2-27) (peptide)
peptide: STLPKPQRKTKRNTIRRPQDVKFPGG

What was measured:
mouse AA3 [1] = molecular target: T1, mouse AA3 (Mus musculus, UniProt Q91XE4); assay: Inhibition of Co2+-dependent endopeptidase activity of AA3; assay type: biochemical; details: 1 mg/ml Pefabloc SC
T1 sequence (Q91XE4 1-318): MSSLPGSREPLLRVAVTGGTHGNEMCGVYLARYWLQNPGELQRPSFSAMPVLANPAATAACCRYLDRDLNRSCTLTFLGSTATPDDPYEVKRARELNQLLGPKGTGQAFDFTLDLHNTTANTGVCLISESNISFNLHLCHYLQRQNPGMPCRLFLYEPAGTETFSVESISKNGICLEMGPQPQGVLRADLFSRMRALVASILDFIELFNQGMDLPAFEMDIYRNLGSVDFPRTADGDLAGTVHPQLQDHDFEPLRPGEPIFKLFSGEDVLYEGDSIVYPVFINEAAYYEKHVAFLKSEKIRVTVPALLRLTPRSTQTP
Summary of the method: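 Cleavage reaction with N-terminally Strep(II)-tagged mouse AA3 (E. coli-expressed, Streptactin-purified): 3 µM enzyme plus 1 mM peptide or 0.1 mM His-tagged HCV core protein (aa 1–177) in 50 mM Tris-HCl pH 7.5 with 1 mM CoCl2, incubated 18 h at 37°C. Products were diluted to 50 µM peptide, then analysed by reverse-phase HPLC with UV and on-line ionspray triple-quadrupole MS. Cleavage sites were assigned from masses.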

mouse AA3 [2] = molecular target: T1, mouse AA3; assay: Peptide cleavage catalyzed by AA3; assay type: biochemical; details: 3 μM AA3, 1 mM peptide or 0.1 mM HCVCP, 50 mM Tris-HCl pH 7.5, 1 mM CoCl2, 18 h, 37°C; LC-MS
Summary of the method: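 Recombinant mouse AA3 (N-terminal Strep(II) tag, expressed in E. coli, Streptactin-purified) was incubated with N-acetylated or free peptides, or with His-tagged HCV core aa 1–177 (genotype 1). Aliquots were diluted in water to 50 μM peptide, then run by reverse-phase HPLC (0.1% formic acid, 0–100% acetonitrile over 60 min) with UV and triple-quadrupole ESI-MS detection (m/z 300–2000). Cleavage sites were assigned from fragment masses.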

mouse aminoacylase 3 = molecular target: T2, mouse aminoacylase 3 (mouse, UniProt Q91XE4 1-318); assay: SPR
T2 sequence (looked up): T1 sequence (Q91XE4 1-318)

Molecule	Hydrolysis (cleavage) by AA3 (mouse AA3 [2])	also measured
Cl.NCCc1ccc(S(=O)(=O)F)cc1 [Pefabloc SC]		Inhibition of Co2+-dependent endopeptidase activity of AA3 (mouse AA3 [1]): ~ 50%
insulin B chain: standard protease substrate	not hydrolyzed	
casein	not hydrolyzed	
B1		Kd (mouse aminoacylase 3): 142 ± 11 µM
